pIC50: −log10 of the molar value.
Columns and labels:
Homo sapiens [1] = species on record: Homo sapiens; test: Inhibition of P-gp in human KBv200 cells assessed as potentiation of navelbine-induced cytotoxicity by measuring reduction in navelbine IC50 at 10 uM after 72 hrs by MTT assay relative to control; format: cell-based
Method in brief: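 KBv200 cells were seeded at 2500 cells/well for 12 h. Navelbine was added at 0.003–30 μM (0.003, 0.01, 0.03, 0.1, 0.3, 1, 3, 10, 30), alone or with modulator at 1, 3 or 10 μM, or with verapamil at 10 μM. Incubation was 72 h, followed by MTT read at A570. Navelbine IC50 came from percent growth inhibition. Reversal fold = IC50 of navelbine alone / IC50 of the combination.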

Homo sapiens [2] = species on record: Homo sapiens; test: Inhibition of P-gp in human KBv200 cells assessed as increase in intracellular rhodamine123 accumulation by measuring fluorescence activity ratio at 10 uM incubated for 4 hrs followed by rhodamine123 addition measured after 1 hr by flow cytometry; format: cell-based
Method in brief: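 KBv200 cells were plated at 1.5 × 10^5/mL and left overnight. Compounds were added at 10 μM in DMSO, with verapamil as reference, for 4 h at 37 °C, 5% CO2. Rho123 at 10 μM was then added for 1 h. Cells were washed twice, resuspended in ice-cold PBS and analysed by flow cytometry. FAR = (F treated − F DMSO control)/(F untreated − F DMSO control).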

KB = test: Cytotoxicity against human KB cells assessed as growth inhibition after 72 hrs by MTT assay; format: functional, cell-based
[3] = Cytotoxicity against human KBv200 cells assessed as growth inhibition after 72 hrs by MTT assay; format: functional, cell-based; conditions: KBv200, 72 h

| Compound | fold change (FC) (Homo sapiens [1]) | Ratio (Homo sapiens [2]) | pIC50 (KB) | pIC50 [3] |
| --- | --- | --- | --- | --- |
| COc1ccc(CCN(C)CCCC(C#N)(c2ccc(OC)c(OC)c2)C(C)C)cc1OC (stereo not drawn) | 259 | 2.25 | – | – |
| CC(=O)O[C@H]1C(=O)[C@@]2(C)[C@H]([C@H](OC(=O)c3ccccc3)[C@]3(O)C[C@H](OC(=O)[C@H](O)[C@@H](NC(=O)c4ccccc4)c4ccccc4)C(C)=C1C3(C)C)[C@]1(OC(C)=O)CO[C@@H]1C[C@@H]2O [PACLITAXEL] | – | – | 8.44 | 5.67 |
| C/C1=C\[C@@H]2[C@H](C[C@@H](O)[C@@]3(C)O[C@@H]3[C@H]3[C@@H](OC(=O)c4ccccc4)[C@@H](C)C[C@]3(O)C1=O)C2(C)C | – | 0.44 | < 4.52 | < 4.52 |
| C/C1=C/C[C@H]2[C@@H](/C=C(\C)C(=O)[C@@]3(OC(=O)c4ccccc4)C[C@H](C)[C@H](O)[C@@H]3[C@H]1O)C2(C)C | – | 1.13 | 4.56 | < 4.52 |
| CC1=C2C=C3CC[C@@H]4C(C)(C)C(=O)CC[C@@]4(C)[C@@H]3C[C@H]2OC1=O [HELIOSCOPINOLIDE E] | – | 0.45 | 4.65 | < 4.52 |
| CC(=O)O[C@]12C[C@H](C)[C@H](O)[C@@H]1[C@@H](O)/C(C)=C/C[C@H]1[C@@H](/C=C(\C)C2=O)C1(C)C | – | 1.27 | < 4.52 | < 4.52 |
| CC(=O)[C@@H]1CC[C@]2(C)C3=C(CC[C@@]12C)[C@@]1(C)CC[C@H](O)C(C)(C)[C@@H]1CC3=O | – | 0.98 | < 4.52 | < 4.52 |
| C[C@H]1C[C@]2(OC(=O)/C=C/c3ccccc3)C(=O)[C@@]3(C)[C@@H]4[C@@H](O)C(C)(C)[C@H]4CC[C@@]3(C)[C@H](O)[C@H]2[C@H]1O | – | 1.47 | 4.96 | 4.97 |
| C/C1=C\[C@@H]2[C@H](CC[C@@]3(C)O[C@@H]3[C@H]3[C@@H](O)[C@@H](C)C[C@]3(OC(=O)/C=C/c3ccccc3)C1=O)C2(C)C [JOLKINOL B] | – | 3.61 | 4.70 | 4.74 |
| C[C@H]1C[C@]2(OC(=O)c3ccccc3)C(=O)[C@@]3(C)[C@@H]4[C@@H](O)C(C)(C)[C@H]4CC[C@@]3(C)[C@H](O)[C@H]2[C@H]1O | – | 0.63 | 4.70 | < 4.52 |
| C=C1CC[C@H]2[C@@H]([C@@H]3[C@@H]1C1=C(C[C@H](C)C1=O)[C@@H](O)[C@@]3(C)O)C2(C)C | – | 0.76 | < 4.52 | < 4.52 |
| C[C@H](/C=C/C=O)[C@@H]1CC[C@]2(C)C3=C(CC[C@@]12C)[C@@]1(C)CC[C@H](O)C(C)(C)[C@@H]1CC3=O | – | 1.25 | < 4.52 | < 4.52 |
| C[C@H]1C[C@]2(OC(=O)/C=C/c3ccccc3)C(=O)/C(CO)=C/[C@@H]3[C@H](CC[C@@]4(C)O[C@H]4[C@H]2[C@H]1O)C3(C)C | – | 0.35 | < 4.52 | < 4.52 |
| CC(=O)N[C@@H]1[C@@H]2[C@H](CC[C@@]3(C)[C@H](O)[C@H]4[C@@H](OC(=O)/C=C/c5ccccc5)[C@@H](C)C[C@]4(O)C(=O)[C@@]13C)C2(C)C | – | 1.51 | < 4.52 | < 4.52 |
| C[C@H]1C[C@]2(O)C(=O)[C@@]3(C)[C@H](OC(=O)c4ccccc4)[C@@H]4[C@H](CC[C@@]3(C)[C@H](O)[C@H]2[C@H]1O)C4(C)C | – | 0.97 | 4.58 | 4.54 |
| C[C@H]1CC2=C([C@H]1O)[C@@H](O)[C@]1(C)CC[C@H]3[C@@H]([C@@H](OC(=O)c4ccccc4)[C@]1(C)C2=O)C3(C)C | – | 1.79 | 4.87 | 4.79 |
| C/C1=C\[C@@H]2[C@H](C[C@@H](O)/C(C)=C/[C@H]3[C@@H](OC(=O)c4ccccc4)[C@@H](C)C[C@]3(O)C1=O)C2(C)C | – | 0.43 | 4.67 | 4.69 |
| CC1=C2C=C3CC[C@@H]4C(C)(C)[C@@H](O)CC[C@@]4(C)[C@@H]3C[C@H]2OC1=O [HELIOSCOPINOLIDE B] | – | 0.49 | 4.68 | < 4.52 |
| CC(=O)/C=C/C[C@@H](C)[C@@H]1CC[C@]2(C)C3=C(CC[C@@]12C)[C@@]1(C)CC[C@H](O)C(C)(C)[C@@H]1CC3=O | – | 1.3 | 4.66 | 4.64 |
| C/C1=C\[C@@H]2[C@H](CC[C@@]3(C)O[C@@H]3[C@H]3[C@@H](O)[C@@H](C)C[C@]3(OC(=O)c3ccccc3)C1=O)C2(C)C [LATILAGASCENE F] | – | 1.3 | < 4.52 | < 4.52 |
| CC1(C)CC[C@]2(C)CC(=O)[C@]3(C)C4=C(CC[C@@]3(C)[C@@H]2C1)[C@@]1(C)CC[C@H](O)C(C)(C)[C@@H]1CC4=O | – | 0.95 | 4.99 | 4.92 |
| CC(=O)CC/C(=C/C1=C(C)CCC1=O)C(C)C [LITSEACHROMOLAEVANE B] | – | 0.4 | < 4.52 | < 4.52 |
| C=C1CC[C@H]2[C@@H](/C=C(\C)C(=O)[C@@]3(OC(C)=O)C[C@H](C)[C@H](O)[C@@H]3[C@H]1O)C2(C)C | – | 0.7 | < 4.52 | < 4.52 |
| CC(=O)O[C@]12C[C@H](C)[C@H](O)[C@@H]1/C=C(\C)CC[C@H]1[C@@H](/C=C(\C)C2=O)C1(C)C [JOLKINOL D] | – | 0.66 | 4.59 | 4.70 |
| C[C@@H]1C[C@]2(O)C(=O)[C@@]3(C)[C@H](OC(=O)c4ccccc4)[C@@H]4[C@H](CC[C@@]3(C)[C@H](O)[C@H]2[C@H]1O)C4(C)C | – | 0.94 | < 4.52 | 4.53 |

Reference: ChEMBL document CHEMBL4190209, “Terpenoids from Euphorbia soongarica and Their Multidrug Resistance Reversal Activity” (J Nat Prod, 2017)
